# Source: ChEMBL document CHEMBL2157961, “Optimisation of pharmacokinetic properties in a neutral series of 11β-HSD1 inhibitors” (Bioorg Med Chem Lett, 2012)
# Experiments:
# [1] = Lipophilicity, log D of the compound at pH 7.4; format: physicochemical; settings: buffer
# [2] = Oral bioavailability in rat; format: ADME, organism-based; settings: in vivo
# [3] = Cmax in dog at 1 mg/kg, po and iv; format: ADME, organism-based, Canis lupus familiaris; design: dose 1 mg/kg, route oral; settings: in vivo
# Canis familiaris = experiment: Volume of distribution at steady state in dog at 1 mg/kg, po and iv; format: ADME, organism-based, Canis lupus familiaris; design: dose 1 mg/kg, route oral; settings: in vivo
# [4] = Oral bioavailability in dog at 1 mg/kg; format: ADME, organism-based, Canis lupus familiaris; settings: in vivo
# [5] = Apparent permeability across apical to basolateral side in MDCK cells at 10 uM; format: ADME, cell-based, Canis lupus familiaris; settings: dog
# Procedure, shortened: (§1)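 Test compound at […] incubated on cultured MDCK cell monolayers. Apparent permeability measured in both directions, apical to basolateral and basolateral to apical.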
# [6] = Apparent permeability across basolateral to apical side in MDCK cells at 10 uM; format: ADME, cell-based, Canis lupus familiaris; settings: dog; procedure, shortened: as §1
# [7] = Aqueous solubility in phosphate buffer at pH 7.4 after 24 hrs; format: physicochemical
# Procedure, shortened: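 Solubility measured on crystalline material in aqueous phosphate buffer, pH 7.4, after 24 h at 25 °C.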
SMILES,logD [1],bioavailability [2] [%],other results
Cc1ncc(C(=O)N[C@H]2C3CC4CC2C[C@](O)(C4)C3)c(CC2CCCC2)n1,2.1,50,
Cc1ncc(C(=O)N[C@H]2C3CC4CC2C[C@](O)(C4)C3)c(-c2ccccc2)n1,1.1,,
Cc1ncc(C(=O)N[C@H]2C3CC4CC2C[C@](O)(C4)C3)c(C2CCCC2)n1,2,77,Cmax [3]: 170 nM; Vdss (Canis familiaris): 0.9 L/kg; bioavailability [4]: 58%
O=C(N[C@H]1C2CC3CC1C[C@](O)(C3)C2)c1ccc(N2CCOCC2)nc1C1CC1,2,100,Cmax [3]: 40 nM; Vdss (Canis familiaris): 0.6 L/kg; bioavailability [4]: 25%
Cc1nc(N2CCOCC2)ncc1C(=O)N[C@H]1C2CC3CC1C[C@](O)(C3)C2,1.2,,
CC(C)(C)c1nc(N2CCOCC2)ncc1C(=O)N[C@H]1C2CC3CC1C[C@](O)(C3)C2,2.6,100,
O=C(N[C@H]1C2CC3CC1C[C@](O)(C3)C2)c1cnc(N2CCOCC2)nc1C1CC1,2.1,100,Cmax [3]: 360 nM; Vdss (Canis familiaris): 0.9 L/kg; Papp A→B at 10 µM [5]: 19 ×10⁻⁶ cm/s; Papp B→A at 10 µM [6]: 30 ×10⁻⁶ cm/s; solubility at 24 h [7]: 240 µM; bioavailability [4]: 100%
O=C(N[C@H]1C2CC3CC1C[C@](O)(C3)C2)c1cnc(N2CCOCC2)nc1C1CCC1,2.4,45,
O=C(N[C@H]1C2CC3CC1C[C@](O)(C3)C2)c1cnc(N2CCOCC2)nc1C1CCCC1,3,67,
O=C(N[C@H]1C2CC3CC1C[C@](O)(C3)C2)c1cnc(N2CCOCC2)nc1C1CCCCC1,3.2,31,
CC1(c2nc(N3CCOCC3)ncc2C(=O)N[C@H]2C3CC4CC2C[C@](O)(C4)C3)CC1,1.8,,
CCCOc1nc(N2CCOCC2)ncc1C(=O)N[C@H]1C2CC3CC1C[C@](O)(C3)C2,3,36,

# More lines, main results first:
logD [1],bioavailability [2] [%],SMILES,other results
2,0,CCCSc1ncncc1C(=O)N[C@H]1C2CC3CC1C[C@](O)(C3)C2,
2.8,63,CCCSc1nc(C)ccc1C(=O)N[C@H]1C2CC3CC1C[C@](O)(C3)C2,Cmax [3]: 150 nM; Vdss (Canis familiaris): 0.4 L/kg; bioavailability [4]: 5%
2.5,74,CCCSc1nc(C)ncc1C(=O)N[C@H]1C2CC3CC1C[C@](O)(C3)C2,Cmax [3]: 490 nM; Vdss (Canis familiaris): 0.3 L/kg; bioavailability [4]: 110%
3.3,30,CCCSc1nc(NC)ccc1C(=O)N[C@H]1C2CC3CC1C[C@](O)(C3)C2,
2.9,,CCCSc1nc(NC)ncc1C(=O)N[C@H]1C2CC3CC1C[C@](O)(C3)C2,
3.8,24,CCCSc1nc(N(C)C)ccc1C(=O)N[C@H]1C2CC3CC1C[C@](O)(C3)C2,
3.4,,CCCSc1nc(N(C)C)ncc1C(=O)N[C@H]1C2CC3CC1C[C@](O)(C3)C2,
2.9,64,CCCSc1nc(N2CCOCC2)ccc1C(=O)N[C@H]1C2CC3CC1C[C@](O)(C3)C2,Vdss (Canis familiaris): 0.5 L/kg; bioavailability [4]: 0%
2.8,83,CCCSc1nc(N2CCOCC2)ncc1C(=O)N[C@H]1C2CC3CC1C[C@](O)(C3)C2,Cmax [3]: 40 nM; Vdss (Canis familiaris): 0.7 L/kg; bioavailability [4]: 10%
1.6,98,CCCCc1nc(C)ncc1C(=O)N[C@H]1C2CC3CC1C[C@](O)(C3)C2,
1.9,84,Cc1ncc(C(=O)N[C@H]2C3CC4CC2C[C@](O)(C4)C3)c(C(C)(C)C)n1,
1.4,100,Cc1ncc(C(=O)N[C@H]2C3CC4CC2C[C@](O)(C4)C3)c(CC(C)C)n1,
1.2,,Cc1ncc(C(=O)N[C@H]2C3CC4CC2C[C@](O)(C4)C3)c(CC2CC2)n1,
1.2,,Cc1ncc(C(=O)N[C@H]2C3CC4CC2C[C@](O)(C4)C3)c(C2CC2)n1,
1.6,75,Cc1ccc(C(=O)N[C@H]2C3CC4CC2C[C@](O)(C4)C3)c(C2CC2)n1,Cmax [3]: 260 nM; Vdss (Canis familiaris): 0.3 L/kg; bioavailability [4]: 37%
3.8,31,CCCOc1nc(N2CCOCC2)ccc1C(=O)N[C@H]1C2CC3CC1C[C@](O)(C3)C2,
